From ChEMBL document CHEMBL3098041, “Synthesis and anticancer evaluation of 3-substituted quinolin-4-ones and 2,3-dihydroquinolin-4-ones” (Bioorg Med Chem, 2014)

What was measured:
[1] = Cytotoxicity against human H460 cells assessed as cell viability at 25 uM after 72 hrs by Alamar blue assay; assay type: functional; conditions: NCI-H460, 72 h, read-out: Activity
In short: (§1)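 Cells were grown in DMEM with 10% FBS at 37 °C, 5% CO2, humidified. Log-phase cells were seeded in 96-well plates at a fixed density and allowed to adhere for 24 h. Compound or vehicle-only control was added to duplicate wells at one fixed concentration for 72 h. Alamar Blue fluorescence was read (ex 555, em 585 nm) as % viability (0% = total growth inhibition). Assays were run in triplicate.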

[2] = test system: HT-29; assay: Cytotoxicity against human HT-29 cells assessed as cell viability at 25 uM after 72 hrs by Alamar blue assay; assay type: functional; conditions: HT-29, 72 h, read-out: Activity; in short: as §1
[3] = test system: A-431; assay: Cytotoxicity against human A431 cells assessed as cell viability at 25 uM after 72 hrs by Alamar blue assay; assay type: functional; conditions: A-431, 72 h, read-out: Activity; in short: as §1
[4] = test system: DU-145; assay: Cytotoxicity against human DU145 cells assessed as cell viability at 25 uM after 72 hrs by Alamar blue assay; assay type: functional; conditions: DU-145, 72 h, read-out: Activity; in short: as §1
[5] = test system: DU-145; assay: Cytotoxicity against human DU145 cells assessed as cell viability after 72 hrs by Alamar blue assay; assay type: functional, cell-based; conditions: DU-145, 72 h
In short: (§2)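 This was a dose–response Alamar Blue assay run in triplicate. Cells were kept in DMEM with 10% FBS (37 °C, 5% CO2, humidified). Log-phase cells were plated at a fixed density in 96-well plates and left to adhere for 24 h. Compound or vehicle was added to duplicate wells. After 72 h exposure, metabolic activity was measured by fluorescence (ex 555, em 585 nm).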

[6] = test system: MCF7; assay: Cytotoxicity against human MCF7 cells assessed as cell viability after 72 hrs by Alamar blue assay; assay type: functional, cell-based; conditions: MCF7, 72 h; in short: as §2
[7] = test system: A-431; assay: Cytotoxicity against human A431 cells assessed as cell viability after 72 hrs by Alamar blue assay; assay type: functional, cell-based; conditions: A-431, 72 h; in short: as §2
[8] = Cytotoxicity against human H460 cells assessed as cell viability after 72 hrs by Alamar blue assay; assay type: functional, cell-based; conditions: NCI-H460, 72 h; in short: as §2
[9] = test system: HT-29; assay: Cytotoxicity against human HT-29 cells assessed as cell viability after 72 hrs by Alamar blue assay; assay type: functional, cell-based; conditions: HT-29, 72 h; in short: as §2
[10] = test system: MRC5; assay: Cytotoxicity against human MRC5 cells assessed as cell viability after 72 hrs by Alamar blue assay; assay type: cell-based; conditions: MRC5, 72 h; in short: as §2
[11] = test system: MCF7; assay: Cytotoxicity against human MCF7 cells assessed as cell viability at 25 uM after 72 hrs by Alamar blue assay; assay type: functional; conditions: MCF7, 72 h, read-out: Activity; in short: as §1

Q: Which viability at 25 µM [1] does the source give for `COc1cc(OC)c2c(=O)c(-c3ccc(C)cc3)c[nH]c2c1` here?
A: The viability at 25 µM was 53.8%.

Q: And the viability at 25 µM [2]?
A: The viability at 25 µM was 102%.

Q: And the viability at 25 µM [3]?
A: Its viability at 25 µM is 89.9%.

Q: And the viability at 25 µM [4]?
A: Its viability at 25 µM is 76.6%.

Q: Which viability at 25 µM [1] does the source give for `COc1cc(OC)c2c(=O)c(-c3cccc(Br)c3)c[nH]c2c1` here?
A: Its viability at 25 µM is 43.9%.

Q: What about the viability at 25 µM [2] of the same molecule?
A: The viability at 25 µM was 37.8%.

Q: What about the viability at 25 µM [3] of the same molecule?
A: The viability at 25 µM was 66.5%.

Q: And the viability at 25 µM [4]?
A: Its viability at 25 µM is 71.8%.

Q: Which results are given for `COc1cc(O)c2c(=O)c(-c3cccc(Br)c3)c[nH]c2c1`?
A: IC50 [5]: 9.5 µM; viability at 25 µM [1]: 2%; IC50 [6]: 21.9 µM; viability at 25 µM [2]: 14.1%; IC50 [7]: 5.5 µM; viability at 25 µM [3]: 1%; viability at 25 µM [4]: 10%; IC50 [8]: 9.2 µM; IC50 [9]: 3.6 µM; IC50 [10]: 6.7 µM

Q: With `COc1cc(O)c2c(=O)c(-c3ccc(F)cc3)c[nH]c2c1` as the molecule, how does the viability at 25 µM [1] read?
A: The viability at 25 µM was 38.9%.

Q: And the viability at 25 µM [2]?
A: Its viability at 25 µM is 31.2%.

Q: And the viability at 25 µM [3]?
A: The viability at 25 µM was 71.4%.

Q: What about the viability at 25 µM [4] of the same molecule?
A: Its viability at 25 µM is 43.4%.

Q: With `COc1cc(OC)c2c(=O)c(-c3ccc(Br)cc3)c[nH]c2c1` as the molecule, how does the viability at 25 µM [1] read?
A: The viability at 25 µM was 33.5%.

Q: And the viability at 25 µM [2]?
A: Its viability at 25 µM is 26.2%.

Q: What about the viability at 25 µM [3] of the same molecule?
A: The viability at 25 µM was 69.1%.

Q: And the viability at 25 µM [4]?
A: The viability at 25 µM was 74.8%.

Q: What about the viability at 25 µM [11] of the same molecule?
A: Its viability at 25 µM is 35.3%.

Q: With `COc1ccc([C@H]2CNc3cc(OC)cc(OC)c3C2=O)cc1` as the molecule, how does the viability at 25 µM [1] read?
A: The viability at 25 µM was 94.3%.

Q: And the viability at 25 µM [2]?
A: The viability at 25 µM was 106%.

Q: And the viability at 25 µM [3]?
A: Its viability at 25 µM is 89.6%.

Q: And the viability at 25 µM [4]?
A: Its viability at 25 µM is 91.1%.

Q: And the viability at 25 µM [11]?
A: The viability at 25 µM was 85.1%.

Q: Which viability at 25 µM [1] does the source give for `COc1cc(O)c2c(=O)c(-c3ccc(Br)cc3)c[nH]c2c1` here?
A: Its viability at 25 µM is 65.5%.

Q: What about the viability at 25 µM [2] of the same molecule?
A: Its viability at 25 µM is 29.2%.

Q: What about the viability at 25 µM [3] of the same molecule?
A: The viability at 25 µM was 104%.

Q: What about the viability at 25 µM [4] of the same molecule?
A: The viability at 25 µM was 73.5%.

Q: What about the viability at 25 µM [11] of the same molecule?
A: The viability at 25 µM was 52.6%.

Q: For `O=C1c2c(O)cc(O)cc2NCC1c1ccccc1` (stereo not given), which viability at 25 µM [1] is on record?
A: The viability at 25 µM was 74.5%.

Q: And the viability at 25 µM [2]?
A: The viability at 25 µM was 98.5%.

Q: And the viability at 25 µM [3]?
A: Its viability at 25 µM is 98.5%.

Q: And the viability at 25 µM [4]?
A: The viability at 25 µM was 83.1%.

Q: And the viability at 25 µM [11]?
A: Its viability at 25 µM is 121%.

Q: For `COc1ccc(C2CNc3cc(OC)cc(O)c3C2=O)cc1` (stereo not given), which viability at 25 µM [1] is on record?
A: Its viability at 25 µM is 94.1%.

Q: What about the viability at 25 µM [2] of the same molecule?
A: Its viability at 25 µM is 97.3%.

Q: And the viability at 25 µM [3]?
A: The viability at 25 µM was 108%.

Q: What about the viability at 25 µM [4] of the same molecule?
A: Its viability at 25 µM is 106%.

Q: And the viability at 25 µM [11]?
A: The viability at 25 µM was 85.7%.

Q: What does the source list for `COc1cc(O)c2c(=O)c(-c3ccc(C)cc3)c[nH]c2c1`?
A: viability at 25 µM [1]: 50.7%; viability at 25 µM [2]: 29.6%; viability at 25 µM [3]: 76.5%; viability at 25 µM [4]: 85.1%

Q: Which results are given for `COc1cc(OC)c2c(=O)c(-c3ccc(F)cc3)c[nH]c2c1`?
A: viability at 25 µM [1]: 86%; viability at 25 µM [2]: 114%; viability at 25 µM [3]: 103%; viability at 25 µM [4]: 88.7%

Q: With `COc1cc(O)c2c(c1)NCC(c1ccccc1)C2=O` (stereo not given) as the molecule, how does the viability at 25 µM [1] read?
A: The viability at 25 µM was 78%.

Q: And the viability at 25 µM [2]?
A: The viability at 25 µM was 90.8%.

Q: And the viability at 25 µM [3]?
A: The viability at 25 µM was 90.8%.

Q: What about the viability at 25 µM [4] of the same molecule?
A: The viability at 25 µM was 81.6%.

Q: And the viability at 25 µM [11]?
A: Its viability at 25 µM is 83.2%.

Q: For `COc1cc2c(c(OC)c1)C(=O)[C@@H](c1ccccc1)CN2`, which viability at 25 µM [1] is on record?
A: The viability at 25 µM was 87.6%.

Q: What about the viability at 25 µM [2] of the same molecule?
A: The viability at 25 µM was 98.8%.

Q: What about the viability at 25 µM [3] of the same molecule?
A: Its viability at 25 µM is 98.3%.

Q: And the viability at 25 µM [4]?
A: The viability at 25 µM was 95.4%.

Q: What about the viability at 25 µM [11] of the same molecule?
A: The viability at 25 µM was 83.6%.
